In one assay the test system is HCT-116. In words: Cytotoxicity against human HCT116 cells assessed as inhibition of cell proliferation after 24 hrs by WST-1 assay. The format is functional, cell-based. Particulars: HCT-116, 24 h. An outline of the steps: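 HCT116 cells from ATCC, grown in McCoy's 5A with 10% FBS, penicillin and streptomycin at 37 °C under 5% CO2. Plated at 1 × 10^4 cells per well with compound at 10 and 100 μM for 24 h. Viability read by WST-1. IC50 given as mean ± SD of five independent experiments.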
On the technique in general: Formazan colour is commonly taken as a measure of viable cells.

Assay [1] in a line: (§1) Inhibition of calf thymus DNA polymerase alpha assessed as incorporation of [3H]dTTP into poly(dA)/oligo(dT)18 DNA-template primer after 60 mins. Also on record: species or system Bos taurus. Summed up:
(§2)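 Pol α from calf thymus, purified by immunoaffinity column. Rat pol β expressed in E. coli JMpβ5. Template-primer poly(dA)/oligo(dT)18 (A/T 2:1) with [3H]dTTP (43 Ci/mmol). Each enzyme (0.05 unit) was preincubated with compound for 10 min at 0 °C in 50 mM Tris-HCl pH 7.5 with 1 mM DTT, 50% glycerol and 0.1 mM EDTA. Reaction ran 60 min at 37 °C. Activity relative to no-inhibitor control; IC50 from dose-response curves.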

For assay [2], the species on record is Bos taurus. Briefly: Inhibition of calf thymus DNA polymerase alpha assessed as incorporation of [3H]dTTP into poly(dA)/oligo(dT)18 DNA-template primer at 100 uM after 60 mins. Summed up:
(§3)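 Single-concentration screen at 100 μM. Compound was dissolved in DMSO and sonicated 30 s. Enzyme (0.05 unit of calf thymus pol α or E. coli-expressed rat pol β) was preincubated 10 min at 0 °C in Tris-HCl pH 7.5/DTT/glycerol/EDTA. Reaction with poly(dA)/oligo(dT)18 and [3H]dTTP ran 60 min at 37 °C. Activity given as percent of no-inhibitor control.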

Assay [3] concerns the target DNA polymerase beta (Rattus norvegicus) (UniProt P06766). Briefly: Inhibition of rat recombinant DNA polymerase beta expressed in Escherichia coli JMpbeta5 cells assessed as incorporation of [3H]dTTP into poly(dA)/oligo(dT)18 DNA-template primer at 100 uM after 60 mins. Summed up: as §3
In the next assay the target is DNA polymerase beta (Rattus norvegicus, UniProt P06766). In words: (§4) Inhibition of rat recombinant DNA polymerase beta expressed in Escherichia coli JMpbeta5 cells assessed as incorporation of [3H]dTTP into poly(dA)/oligo(dT)18 DNA-template primer after 60 mins. An outline of the steps: as §2
For assay [4], the species on record is Bos taurus. The description is as §1. Summed up:
as §2

Assay [5] has as its target DNA polymerase beta (Rattus norvegicus) (UniProt P06766). The description is as §4. An outline of the steps:
as §2

The structures appear in SMILES notation. Activity calls are given as the source filed them. No cut-off for these calls is given here.

On to `CC1=CC[C@@H]2[C@H](C=C(C)[C@H]3[C@]4(C)OCC[C@@H](C)[C@H]4O[C@H](/C=C/C=C/C(=O)O)[C@@H](O)[C@@]23O)C1`, for which the IC50 (with HCT-116; in assay [1]; on DNA polymerase beta) was over 100 µM in each case. Moreover, the inhibition entry (in the assay listed under Bos taurus [2]; in assay [3]) was “Active” each time.
On to `C[C@@]1(CO)[C@H](O)CC[C@@]2(C)[C@H]1CC[C@H]1C[C@@H]3C[C@@]12CC[C@]3(O)CO` [APHIDICOLIN], for which the IC50 in the assay with HCT-116 is 9 µM; in assay [1] it was 19.6 µM; on DNA polymerase beta, over 100 µM.
On to `C=C1[C@@H]2C(C)=C[C@@H]3CC(C)=CC[C@H]3[C@@H]2[C@H](O)[C@@H](/C=C/C=C/C(=O)O)O[C@@H]1[C@H](C)CC`, for which the IC50 came out at 26.1 µM with HCT-116, 17.3 µM in assay [1] and 19.5 µM on DNA polymerase beta. In addition, the inhibition entry (in the assay listed under Bos taurus [4]; in assay [5]) was “Dose-dependent effect” throughout. Moreover, the inhibition result (in the assay filed under Bos taurus [2]; in assay [3]) was “Active” each time.
Regarding `CC[C@@H](C)[C@H]1O[C@]1(C)[C@@H]1C(C)=C[C@@H]2CC(C)=CC[C@H]2[C@@H]1/C=C/C=C/C=C/C(=O)O`, the results for the IC50 (in the assay on HCT-116; in assay [1]; at DNA polymerase beta) were 6.4 µM, 8.1 µM and 9.5 µM, respectively. The inhibition entry (in the assay listed under Bos taurus [4]; in assay [5]) was “Dose-dependent effect” in each case. Further, the inhibition entry (in the assay filed under Bos taurus [2]; in assay [3]) was “Active” in each case.
In the case of `C=C1[C@@H]([C@H](C)CC)O[C@H](/C=C/C=C/C(=O)O)[C@@H](O)[C@H]2[C@@H]3CC=C(C)C[C@H]3C=C(C)[C@@]12O`, the IC50 (with HCT-116; in assay [1]; on DNA polymerase beta) was over 100 µM each time. In addition, the inhibition entry (in the assay filed under Bos taurus [2]; in assay [3]) was “Active” throughout.
In the case of `Cc1cn([C@H]2CC[C@@H](COP(=O)(O)OP(=O)(O)OP(=O)(O)O)O2)c(=O)[nH]c1=O`, the figures for the IC50 (in the assay with HCT-116; in assay [1]; at DNA polymerase beta) were over 100 µM, over 100 µM and 30.8 µM, respectively.
Consider `CC[C@@H](C)[C@H]1O[C@H](/C=C/C=C/C(=O)O)[C@@H](O)[C@@]2(O)[C@@H]3CC=C(C)C[C@H]3C=C(C)[C@H]2[C@]1(C)O`, for which the IC50 (with HCT-116; in assay [1]; at DNA polymerase beta) was over 100 µM throughout. The inhibition result (in the assay listed under Bos taurus [2]; in assay [3]) was “Active” in each case.
Consider `CC1=CC[C@H]2[C@@H]3[C@H](O)[C@@H](/C=C/C=C/C(=O)O)O[C@@H]4[C@H](C)CCO[C@@]4(C)[C@@H]3C(C)=C[C@@H]2C1`, for which the IC50 is 74.8 µM in the assay on HCT-116, 47.2 µM in assay [1] and 37.9 µM on DNA polymerase beta. Moreover, the inhibition entry (in the assay filed under Bos taurus [2]; in assay [3]) was “Active” in each case.

A word on the IC50: it is the concentration that gives 50% inhibition.
